Key:
Type in all cases: functional
NCI-H226 = experiment: Growth inhibition of human NCI-H226 cells after 48 hrs by SRB assay; conditions: NCI-H226, 48 h
How it was run: (§1)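 NCI-60 panel screen. Cells exposed for 48 h to five concentrations (10−4, 10−5, 10−6, 10−7 and 10−8 M). Sulforhodamine B optical density is read just before compound addition (time zero) and after 48 h, for both treated and vehicle-control wells. Percent growth is calculated against control. GI50 is the concentration giving a 50% reduction in net cell growth relative to cell numbers on day 0.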

SK-MEL-5 = experiment: Growth inhibition of human SK-MEL-5 cells after 48 hrs by SRB assay; conditions: SK-MEL-5, 48 h; how it was run: as §1
HOP-62 = experiment: Growth inhibition of human HOP62 cells after 48 hrs by SRB assay; conditions: HOP-62, 48 h; how it was run: as §1
SK-MEL-28 = experiment: Growth inhibition of human SK-MEL-28 cells after 48 hrs by SRB assay; conditions: SK-MEL-28, 48 h; how it was run: as §1
Malme-3M = experiment: Growth inhibition of human MALME-3M cells after 48 hrs by SRB assay; how it was run: as §1
UO-31 = experiment: Growth inhibition of human UO31 cells after 48 hrs by SRB assay; conditions: UO-31, 48 h
How it was run: (§2)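 NCI-60 panel cells; preliminary single-dose screen at 10−5 M, then five-dose testing at 10−4 to 10−8 M (tenfold steps) with 48 h exposure. SRB-stained optical density read before compound addition (time zero), after 48 h with compound, and with vehicle control. Percent growth is calculated against control. GI50 is the concentration giving 50% reduction in net growth relative to day-0 cell number.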

[1] = Growth inhibition of human LOXIMVI cells after 48 hrs by SRB assay; conditions: LOX IMVI; how it was run: as §1
K562 = experiment: Growth inhibition of human K562 cells after 48 hrs by SRB assay; conditions: K562, 48 h; how it was run: as §1
NCI-H522 = experiment: Growth inhibition of human NCI-H522 cells after 48 hrs by SRB assay; conditions: NCI-H522, 48 h; how it was run: as §1
ACHN = experiment: Growth inhibition of human ACHN cells after 48 hrs by SRB assay; how it was run: as §1
SR = experiment: Growth inhibition of human SR cells after 48 hrs by SRB assay; how it was run: as §2
PC-3 = experiment: Growth inhibition of human PC3 cells after 48 hrs by SRB assay; conditions: PC-3, 48 h; how it was run: as §1
[2] = Growth inhibition of human BT549 cells after 48 hrs by SRB assay; conditions: BT-549, 48 h; how it was run: as §1
OVCAR-4 = experiment: Growth inhibition of human OVCAR4 cells after 48 hrs by SRB assay; conditions: OVCAR-4, 48 h; how it was run: as §1
SK-MEL-2 = experiment: Growth inhibition of human SK-MEL-2 cells after 48 hrs by SRB assay; conditions: SK-MEL-2, 48 h; how it was run: as §1
CAKI-1 = experiment: Growth inhibition of human Caki1 cells after 48 hrs by SRB assay; conditions: CAKI-1, 48 h; how it was run: as §1
U-251 = experiment: Growth inhibition of human U251 cells after 48 hrs by SRB assay; conditions: U-251, 48 h; how it was run: as §2
M14 = experiment: Growth inhibition of human M14 cells after 48 hrs by SRB assay; conditions: M14, 48 h; how it was run: as §1
HCT-15 = experiment: Growth inhibition of human HCT15 cells after 48 hrs by SRB assay; conditions: HCT-15, 48 h; how it was run: as §1
MDA-MB-231 = experiment: Growth inhibition of human MDA-MB-231/ATCC cells after 48 hrs by SRB assay; conditions: MDA-MB-231, 48 h; how it was run: as §1
[3] = Growth inhibition of human COLO205 cells after 48 hrs by SRB assay; conditions: COLO 205, 48 h; how it was run: as §1
OVCAR-3 = experiment: Growth inhibition of human OVCAR3 cells after 48 hrs by SRB assay; conditions: OVCAR-3, 48 h; how it was run: as §1
[4] = Growth inhibition of human HCC2998 cells after 48 hrs by SRB assay; conditions: HCC 2998, 48 h; how it was run: as §1
SNB-19 = experiment: Growth inhibition of human SNB19 cells after 48 hrs by SRB assay; conditions: SNB-19, 48 h; how it was run: as §1
OVCAR-5 = experiment: Growth inhibition of human OVCAR5 cells after 48 hrs by SRB assay; conditions: OVCAR-5, 48 h; how it was run: as §1
SNB-75 = experiment: Growth inhibition of human SNB75 cells after 48 hrs by SRB assay; conditions: SNB-75, 48 h; how it was run: as §2
[5] = Growth inhibition of human HOP92 cells after 48 hrs by SRB assay; conditions: HOP-92, 48 h; how it was run: as §1
MDA-MB-468 = experiment: Growth inhibition of human MDA-MB-468 cells after 48 hrs by SRB assay; conditions: MDA-MB-468, 48 h; how it was run: as §1
[6] = Growth inhibition of human NCI-ADR-RES cells after 48 hrs by SRB assay; how it was run: as §1
[7] = Growth inhibition of human RPMI8226 cells after 48 hrs by SRB assay; conditions: RPMI-8226, 48 h; how it was run: as §1
[8] = Growth inhibition of human MOLT4 cells after 48 hrs by SRB assay; conditions: MOLT-4, 48 h; how it was run: as §1
[9] = Growth inhibition of human SF295 cells after 48 hrs by SRB assay; conditions: SF-295, 48 h; how it was run: as §1
NCI-H23 = experiment: Growth inhibition of human NCI-H23 cells after 48 hrs by SRB assay; conditions: NCI-H23, 48 h; how it was run: as §1
A498 = experiment: Growth inhibition of human A498 cells after 48 hrs by SRB assay; conditions: A498, 48 h; how it was run: as §1
IGROV-1 = experiment: Growth inhibition of human IGROV1 cells after 48 hrs by SRB assay; conditions: IGROV-1, 48 h; how it was run: as §1
786-0 = experiment: Growth inhibition of human 786-0 cells after 48 hrs by SRB assay; conditions: 786-0, 48 h; how it was run: as §1
SK-OV-3 = experiment: Growth inhibition of human SKOV3 cells after 48 hrs by SRB assay; conditions: SK-OV-3, 48 h; how it was run: as §1
SW-620 = experiment: Growth inhibition of human SW620 cells after 48 hrs by SRB assay; conditions: SW-620, 48 h; how it was run: as §2
HL-60(TB) = experiment: Growth inhibition of human HL-60(TB) cells after 48 hrs by SRB assay; conditions: HL-60, 48 h
How it was run: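 NCI-60 panel screen: cells were exposed to test agent at five concentrations (10−4, 10−5, 10−6, 10−7 and 10−8 M) for 48 h. Sulforhodamine B optical density was read at time zero and after exposure to compound or vehicle control, and growth percentage versus control was calculated. GI50 was taken as the concentration giving a 50% reduction in net cell growth relative to day 0 cell numbers.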

HCT-116 = experiment: Growth inhibition of human HCT116 cells after 48 hrs by SRB assay; conditions: HCT-116, 48 h; how it was run: as §1
[10] = Growth inhibition of human Hs578T cells after 48 hrs by SRB assay; conditions: Hs-578T; how it was run: as §1
CCRF-CEM = experiment: Growth inhibition of human CCRF-CEM cells after 48 hrs by SRB assay; how it was run: as §1
HT-29 = experiment: Growth inhibition of human HT-29 cells after 48 hrs by SRB assay; conditions: HT-29, 48 h; how it was run: as §1
NCI-H460 = experiment: Growth inhibition of human NCI-H460 cells after 48 hrs by SRB assay; conditions: NCI-H460, 48 h; how it was run: as §1
DU-145 = experiment: Growth inhibition of human DU145 cells after 48 hrs by SRB assay; conditions: DU-145, 48 h; how it was run: as §1
A549 = experiment: Growth inhibition of human A549/ATCC cells after 48 hrs by SRB assay; conditions: A549, 48 h; how it was run: as §1
[11] = Growth inhibition of human SF539 cells after 48 hrs by SRB assay; conditions: SF-539, 48 h; how it was run: as §1
TK-10 = experiment: Growth inhibition of human TK10 cells after 48 hrs by SRB assay; conditions: TK-10, 48 h; how it was run: as §2
MCF7 = experiment: Growth inhibition of human MCF7 cells after 48 hrs by SRB assay; conditions: MCF7, 48 h; how it was run: as §1
OVCAR-8 = experiment: Growth inhibition of human OVCAR8 cells after 48 hrs by SRB assay; conditions: OVCAR-8, 48 h; how it was run: as §1
KM12 = experiment: Growth inhibition of human KM12 cells after 48 hrs by SRB assay; conditions: KM12, 48 h; how it was run: as §1
SF-268 = experiment: Growth inhibition of human SF268 cells after 48 hrs by SRB assay; conditions: SF-268, 48 h; how it was run: as §1
[12] = Growth inhibition of human RXF393 cells after 48 hrs by SRB assay; conditions: RXF 393, 48 h; how it was run: as §1
UACC-62 = experiment: Growth inhibition of human UACC62 cells after 48 hrs by SRB assay; conditions: UACC-62, 48 h; how it was run: as §2
SN12C = experiment: Growth inhibition of human SN12C cells after 48 hrs by SRB assay; how it was run: as §1
MDA-MB-435 = experiment: Growth inhibition of human MDA-MB-435 cells after 48 hrs by SRB assay; conditions: MDA-MB-435, 48 h; how it was run: as §1

COc1cc(/C=C/c2cc3ccccc3[nH]2)cc(OC)c1OC
GI50 (NCI-H226): 559 nM | GI50 (SK-MEL-5): 305 nM | GI50 (HOP-62): 933 nM | GI50 (SK-MEL-28): 944 nM | GI50 (Malme-3M): 388 nM | GI50 (UO-31): 172 nM | GI50 [1]: 664 nM | GI50 (K562): 393 nM | GI50 (NCI-H522): 294 nM | GI50 (ACHN): 620 nM | GI50 (SR): 241 nM | GI50 (PC-3): 381 nM | GI50 [2]: 938 nM | GI50 (OVCAR-4): 691 nM | GI50 (SK-MEL-2): 426 nM | GI50 (CAKI-1): 382 nM | GI50 (U-251): 442 nM | GI50 (M14): 332 nM | GI50 (HCT-15): 469 nM | GI50 (MDA-MB-231): 1300 nM | GI50 [3]: 343 nM | GI50 (OVCAR-3): 234 nM | GI50 [4]: 2250 nM | GI50 (SNB-19): 461 nM | GI50 (OVCAR-5): 963 nM | GI50 (SNB-75): 329 nM | GI50 [5]: 201 nM | GI50 (MDA-MB-468): 285 nM | GI50 [6]: 365 nM | GI50 [7]: 388 nM | GI50 [8]: 854 nM | GI50 [9]: 311 nM | GI50 (NCI-H23): 677 nM | GI50 (A498): 281 nM | GI50 (IGROV-1): 504 nM | GI50 (786-0): 802 nM | GI50 (SK-OV-3): 676 nM | GI50 (SW-620): 333 nM | GI50 (HL-60(TB)): 347 nM | GI50 (HCT-116): 534 nM | GI50 [10]: 257 nM | GI50 (CCRF-CEM): 368 nM | GI50 (HT-29): 335 nM | GI50 (NCI-H460): 374 nM | GI50 (DU-145): 384 nM | GI50 (A549): 624 nM | GI50 [11]: 231 nM | GI50 (TK-10): 21600 nM | GI50 (MCF7): 395 nM | GI50 (OVCAR-8): 587 nM | GI50 (KM12): 436 nM | GI50 (SF-268): 708 nM | GI50 [12]: 275 nM | GI50 (UACC-62): 465 nM | GI50 (SN12C): 1640 nM | GI50 (MDA-MB-435): 150 nM

Source: ChEMBL document CHEMBL3596157, “Heteroaromatic analogs of the resveratrol analog DMU-212 as potent anti-cancer agents” (2015)
